{"source": "paper PMC10925177", "about": "(bioRxiv, 2024)", "key": {"[1]": {"target": "T1, GLP (Homo sapiens, UniProt Q9H9B1)", "T1 sequence (Q9H9B1 1-1298)": "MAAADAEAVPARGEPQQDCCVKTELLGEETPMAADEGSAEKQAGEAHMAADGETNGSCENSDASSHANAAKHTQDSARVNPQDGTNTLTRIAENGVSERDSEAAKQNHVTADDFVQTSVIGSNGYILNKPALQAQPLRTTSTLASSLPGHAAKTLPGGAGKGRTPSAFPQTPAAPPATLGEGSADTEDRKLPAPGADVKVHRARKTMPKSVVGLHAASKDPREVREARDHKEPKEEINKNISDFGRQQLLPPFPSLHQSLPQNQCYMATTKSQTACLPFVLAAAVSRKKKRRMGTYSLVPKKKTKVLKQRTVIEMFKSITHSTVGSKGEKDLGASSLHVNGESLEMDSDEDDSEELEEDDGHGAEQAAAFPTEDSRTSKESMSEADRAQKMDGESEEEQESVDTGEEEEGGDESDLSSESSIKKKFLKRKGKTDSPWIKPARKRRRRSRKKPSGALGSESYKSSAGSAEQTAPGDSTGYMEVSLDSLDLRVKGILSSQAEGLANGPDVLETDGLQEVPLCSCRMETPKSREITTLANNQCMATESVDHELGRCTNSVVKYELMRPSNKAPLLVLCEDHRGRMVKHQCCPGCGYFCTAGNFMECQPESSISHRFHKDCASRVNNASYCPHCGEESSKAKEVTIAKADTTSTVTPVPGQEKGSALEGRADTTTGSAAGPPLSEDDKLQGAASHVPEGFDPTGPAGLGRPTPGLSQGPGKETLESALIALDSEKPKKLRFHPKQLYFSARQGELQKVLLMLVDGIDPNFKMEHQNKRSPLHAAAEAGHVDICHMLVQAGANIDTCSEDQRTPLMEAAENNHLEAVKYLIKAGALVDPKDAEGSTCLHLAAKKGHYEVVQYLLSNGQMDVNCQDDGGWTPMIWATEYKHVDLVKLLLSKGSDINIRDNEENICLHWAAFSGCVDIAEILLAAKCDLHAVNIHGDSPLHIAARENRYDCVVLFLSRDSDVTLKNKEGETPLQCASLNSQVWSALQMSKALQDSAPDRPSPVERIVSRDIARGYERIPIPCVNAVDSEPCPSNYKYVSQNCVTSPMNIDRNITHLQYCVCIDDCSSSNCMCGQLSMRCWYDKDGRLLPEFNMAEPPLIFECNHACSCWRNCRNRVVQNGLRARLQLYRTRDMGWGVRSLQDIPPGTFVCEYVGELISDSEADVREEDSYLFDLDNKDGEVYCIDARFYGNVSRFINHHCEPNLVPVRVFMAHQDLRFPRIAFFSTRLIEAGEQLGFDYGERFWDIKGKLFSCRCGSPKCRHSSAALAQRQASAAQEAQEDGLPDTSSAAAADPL", "test": "Western blot of GLP protein levels in cancer cells", "format": "cell-based", "outline": "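Cells (22Rv1, K562, H1299) were treated for 24 h at the indicated concentrations; 22Rv1 time courses were run at 3 μM. Cells were lysed in RIPA with protease inhibitors, and 10–30 μg of protein was resolved by SDS-PAGE and transferred to PVDF. Blots were probed overnight at 4 °C, with vinculin/β-actin as loading controls. Band intensity was normalised to DMSO, with n = 2 independent experiments (mean ± SD).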"}, "[2]": {"target": "T2, SET7/9 (Homo sapiens, UniProt Q8WTS6)", "T2 sequence (Q8WTS6 1-366)": "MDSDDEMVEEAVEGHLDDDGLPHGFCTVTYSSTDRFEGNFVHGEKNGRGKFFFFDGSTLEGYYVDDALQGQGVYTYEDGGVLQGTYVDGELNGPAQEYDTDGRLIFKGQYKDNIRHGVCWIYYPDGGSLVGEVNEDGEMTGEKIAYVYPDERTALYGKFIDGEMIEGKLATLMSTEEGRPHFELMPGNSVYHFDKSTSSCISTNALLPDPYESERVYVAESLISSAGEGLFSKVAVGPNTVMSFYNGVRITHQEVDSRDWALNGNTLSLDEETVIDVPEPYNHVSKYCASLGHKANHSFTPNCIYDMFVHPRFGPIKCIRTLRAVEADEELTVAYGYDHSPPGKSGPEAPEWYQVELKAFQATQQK", "test": "Radioactive methyltransferase assay, SET7/9", "format": "biochemical", "conditions": "10 μM compound", "outline": "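The selectivity screen covered 21 protein methyltransferases in radioisotope-based MT HotSpot methyltransferase assays run by a contract laboratory. Test compound was at 10 μM. Each assay was run in duplicate and reported as mean ± SD of the two replicates.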"}}, "data": [{"smiles": "COc1cc2c(NC3CCN(CCCC(=O)NCCCCCCCCCCCC(=O)N[C@H](C(=O)N4C[C@H](O)C[C@H]4C(=O)NCc4ccc(-c5scnc5C)cc4)C(C)(C)C)CC3)nc(N3CCC(F)(F)CC3)nc2cc1OCCCN1CCCC1", "note": "[Compound 10, (2S,4R)-1-((S)-2-(12-(4-(4-((2-(4,4-difluoropiperidin-1-yl)-6-methoxy-7-(3-(pyrrolidin-1-yl)propoxy)quinazolin-4-yl)amino)piperidin-1-yl)butanamido)dodecanamido)-3,3-dimethylbutanoyl)-4-hydroxy-N-(4-(4-methylthiazol-5-yl)benzyl)pyrrolidine-2-carboxamide]", "values": [{"measurement": "GLP degradation, in words", "setting": "[1]; 22Rv1 cells, 1 μM, 24 h, WB (Figure 3A)", "value": "potently induced degradation"}, {"measurement": "duration of GLP degradation effect", "setting": "[1]; 22Rv1 cells, 3 μM", "value": "up to 48 h"}, {"measurement": "time at which GLP degradation was first observed", "setting": "[1]; 22Rv1 cells, 3 μM", "value": 4, "unit": "h"}, {"measurement": "time to complete GLP degradation", "setting": "[1]; 22Rv1 cells, 3 μM", "value": "around 24 h"}, {"measurement": "GLP degradation, in words", "setting": "[1]; H1299 cells, 3 μM, 24 h, WB", "value": "degraded"}, {"measurement": "GLP degradation, in words", "setting": "[1]; K562 cells, 3 μM, 24 h, WB", "value": "induced G9a and GLP degradation"}, {"measurement": "DC50", "setting": "[1]; read-out: half-maximal degradation concentration (DC50) for GLP, 22Rv1 cells, 24 h, WB", "value": "260 ± 53", "unit": "nM"}, {"measurement": "inhibition of SET7/9", "setting": "[2]", "value": "moderately inhibited"}]}]}
